Results: ChEMBL document CHEMBL1131195, “Antileishmanial chalcones: statistical design, synthesis, and three-dimensional quantitative structure-activity relationship analysis” (J Med Chem, 1998)

Tests used:
[1] = Inhibitory activity against phytohemagglutininin A-induced proliferation of human lymphocytes; assay type: functional
Procedure, shortened: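 Human lymphocytes stimulated with phytohemagglutinin A were incubated in vitro with increasing concentrations of each chalcone, and inhibition of their proliferation was measured.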

Leishmania donovani [2] = assay: Tested in vitro for anti-leishmanial activity against Leishmania donovani; assay type: functional, organism-based
Procedure, shortened: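 In vitro assay using Leishmania donovani promastigotes incubated with increasing chalcone concentrations, with inhibition of parasite proliferation as the read-out.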

[3] = Inhibitory activity against phytohemagglutininin A-induced proliferation of human lymphocytes; Not tested due to low solubility; assay type: functional
Leishmania donovani [4] = assay: Tested in vitro for anti-leishmanial activity against Leishmania. donovani; Not tested due to low solubility; assay type: functional, organism-based

Row | Compound | IC50 [1] [µM] | IC50 (Leishmania donovani [2]) [µM] | IC50 [3] | IC50 (Leishmania donovani [4])
1 | COc1ccc(C(=O)/C=C/c2ccccc2O)c(OC)c1OC | 9 | 9.3 |  | 
2 | O=C(/C=C/c1ccc(Oc2ccccc2)cc1)c1ccc(F)cc1 | 33 | 42 |  | 
3 | COc1ccc(/C=C/C(=O)c2cccc([N+](=O)[O-])c2)c(OC)c1 | 18 | 8.6 |  | 
4 | COc1cc(OC)c(/C=C/C(=O)c2ccc(O)cc2)c(OC)c1 | 44 | 106 |  | 
5 | COc1ccc(C(=O)/C=C/c2ccc(C#N)cc2)c(OC)c1OC | 5.4 | 8.6 |  | 
6 | CCCCCCc1cc(/C=C/C(=O)c2ccc(O)cc2)c(OC)cc1O | 46 | 9.7 |  | 
7 | COc1cc(/C=C/C(=O)c2ccccc2[N+](=O)[O-])cc(OC)c1 | 3.7 | 3.4 |  | 
8 | CCCCOc1ccc(C(=O)/C=C/c2cc(OC)cc(OC)c2)cc1 | 52 | 35 |  | 
9 | COc1cc(/C=C/C(=O)c2cccc(F)c2)cc(OC)c1 | 9.2 | 5.5 |  | 
10 | COc1cc(/C=C/C(=O)c2ccc(N(C)C)cc2)cc(OC)c1 |  |  | Not Active | Not Active
11 | C=CCOc1ccc(C(=O)/C=C/c2ccc(OC)c(OC)c2)cc1 | 51 | 60 |  | 
12 | C=CCOc1ccc(C(=O)/C=C/c2cc(OC)ccc2OC)cc1 | 55 | 73 |  | 
13 | CCCCCCOc1ccc(C(=O)/C=C/c2ccccc2)cc1 | 99 | 62 |  | 
14 | CCCc1cc(/C=C/C(=O)c2ccc(O)cc2)c(OC)cc1O | 41 | 26 |  | 
15 | COc1cc(/C=C/C(=O)c2ccc(OC)c(OC)c2OC)cc(OC)c1 | 8.7 | 8.3 |  | 
16 | C=CCOc1ccc(C(=O)/C=C/c2cc(OC)c(CCCCCC)c(OC)c2)cc1 | 15 | 19 |  | 
17 | O=C(/C=C/c1ccc(F)cc1)c1ccc(C2CCCCC2)cc1 | 74 | 27 |  | 
18 | COc1ccc(C(=O)/C=C/c2cccc(F)c2)c(OC)c1OC | 6.4 | 9.7 |  | 
19 | COc1cc(/C=C/C(=O)c2ccc(C3CCCCC3)cc2)cc(OC)c1 | 39 | 31 |  | 
20 | COc1ccc(C(=O)/C=C/c2cccc([N+](=O)[O-])c2)c(OC)c1OC | 36 | 17 |  | 

Row | Compound | IC50 [1] [µM] | IC50 (Leishmania donovani [2]) [µM] | IC50 [3] | IC50 (Leishmania donovani [4])
21 | C=CCOc1ccc(C(=O)/C=C/c2cc(OC)c(CCCC)c(OC)c2)cc1 |  | 90 | Not Active | 
22 | COc1c(/C=C/C(=O)c2ccc(O)cc2)ccc(O)c1C | 27 | 22 |  | 
23 | C=CCOc1ccc(C(=O)/C=C/c2cc(OCC=C)ccc2OCC=C)cc1 | 61 | 38 |  | 
24 | COc1cc(/C=C/C(=O)c2ccccc2N(C)C)cc(OC)c1 | 5.7 | 7.3 |  | 
25 | COc1cc(O)cc(C)c1/C=C/C(=O)c1ccc(O)cc1 | 53 | 39 |  | 
26 | O=C(/C=C/c1ccc(F)cc1)c1ccc(F)cc1 | 22 | 15 |  | 
27 | COc1ccc(OC)c(/C=C/C(=O)c2ccc(O)cc2)c1 | 22 | 23 |  | 
28 | C=CCOc1ccc(C(=O)/C=C/c2cc(OC)cc(OC)c2)cc1 | 25 | 27 |  | 
29 | COc1ccc(/C=C/C(=O)c2ccc(O)cc2)c(OC)c1 | 71 | 48 |  | 
30 | COc1cc(/C=C/C(=O)c2cccc(N(C)C)c2)cc(OC)c1 | 5 | 5.8 |  | 
31 | C=CCOc1ccccc1C(=O)/C=C/c1ccc(OC)cc1OC |  | 5 | Not Active | 
32 | COc1ccc(C(=O)/C=C/c2ccccc2F)c(OC)c1OC | 11 | 15 |  | 
33 | O=C(/C=C/c1ccccc1)c1ccc(O)cc1 [4'-HYDROXYCHALCONE] | 28 | 16 |  | 
34 | O=C(/C=C/c1ccc(O)cc1)c1ccc(O)cc1 [4,4'-DIHYDROXYCHALCONE] | 59 | 83 |  | 
35 | COc1ccc(/C=C/C(=O)c2ccc(OC)cc2)cc1 [4,4'-DIMETHOXYCHALCONE] | 112 | 106 |  | 
36 | O=C(/C=C/c1ccc(O)c(O)c1)c1ccc(O)cc1O [BUTEIN] | 16 | 66 |  | 
37 | O=C(/C=C/c1ccccc1)c1ccccc1 [CHALCONE] | 21 | 20 |  | 
38 | COc1cc(O)ccc1/C=C/C(=O)c1ccc(O)cc1 [ECHINATIN] | 94 | 68 |  | 
39 | COc1cc(/C=C/C(=O)c2ccc(O)cc2O)ccc1O [HOMOBUTEIN] | 31 | 16 |  | 
40 | C=CC(C)(C)c1cc(/C=C/C(=O)c2ccc(O)cc2)c(OC)cc1O [LICOAGROCHACONE A] | 48 | 13 |  | 
